Laboratory results as given in ChEMBL document CHEMBL1128665, “Design, synthesis, and structure-activity relationship of novel dinucleotide analogs as agents against herpes and human immunodeficiency viruses” (J Med Chem, 1995).
≈ marks a conversion by molar mass, not a printed value.

What was measured:
[1] = test system: HeLa; assay: Inhibition of cytopathogenicity of Varicella-Zoster virus(VZV)(YS) in Hela cell culture.; type: functional, cell-based; conditions: Homo sapiens
[2] = test system: HeLa; assay: Inhibition of cytopathogenicity of herpes simplex type 2 virus([…] in Hela cell culture; type: functional, cell-based; conditions: Homo sapiens
[3] = test system: HeLa; assay: Inhibition of cytopathogenicity of herpes simplex type 1 virus (HSV-1)(KOS) in Hela cell culture.; type: functional, cell-based; conditions: Homo sapiens
[4] = test system: HeLa; assay: Concentration required to cause microscopically visible change or disruption in about 50% of Hela cell sheet.; type: functional, cell-based; conditions: Homo sapiens
Summary of the method: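 Uninfected HeLa cell sheets were exposed to a range of compound concentrations and checked microscopically for morphological change. The value is the concentration causing visible change or disruption in about 50% of the cell sheet.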

[5] = Solubility was determined with phosphate buffer (0.10M, 5 mL).; type: physicochemical; conditions: read-out: Solubility in water
Summary of the method: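 Solid compound (70 mg) was agitated in 0.10 M phosphate buffer (5.0 mL) for 20 h. Undissolved solid was filtered off on sintered glass, and the dissolved concentration was determined by UV absorbance.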

[6] = test system: MT4; assay: Inhibitory Effect against HIV-1 (IIIB) in MT4 cells; conditions: Homo sapiens
[7] = test system: MT4; assay: Concentration required to reduce the number of viable uninfected cells by 50%; type: functional, cell-based; conditions: Homo sapiens
Summary of the method: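 Uninfected MT4 cells were used for the toxicity arm of the anti-HIV-1 cell-protection assay. The value is the concentration reducing the number of viable uninfected cells by 50%. […]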

[8] = test system: HeLa; assay: Inhibition of cytopathogenicity of Varicella-Zoster virus(VZV)(YS) in Hela cell culture; Not active up to 128 ug/mL.; type: functional, cell-based, Homo sapiens
[9] = test system: MT4; assay: Inhibitory Effect against HIV-1 (IIIB) in MT4 cells; Not active up to 128 ug/mL.; conditions: Homo sapiens
[10] = test system: HeLa; assay: Inhibition of cytopathogenicity of herpes simplex type 2 virus([…] in Hela cell culture; Not active up to 128 ug/mL.; type: functional, cell-based, Homo sapiens

| SMILES | IC50 [2] [µg/mL] | IC50 ([3]; read-out: IC50) [µg/mL] | IC50 ([4]; read-out: IC50) [µg/mL] | solubility [5] [µg/mL] | IC50 [6] [µg/mL] | IC50 [7] [µg/mL] | other results |
| --- | --- | --- | --- | --- | --- | --- | --- |
| CCOP(=O)(O)CCOCn1cnc2c(N)ncnc21.N | 13.8 | 11.3 | 176 | – | – | – | IC50 [1]: 25 µg/mL |
| Nc1ncnc2c1ncn2COCCP(=O)(O)O | 5.86 (≈ 21.5 µM) | 3.98 (≈ 14.6 µM) | 215 (≈ 787 µM) | 13600 (≈ 49900 µM) | – | – | IC50 [1]: 16 µg/mL (≈ 58.6 µM) |
| COC(=O)[C@@H](C)NP(=O)(C[C@H]1O[C@@H](n2cc(C)c(=O)[nH]c2=O)C[C@@H]1F)O[C@H]1C[C@H](n2cc(C)c(=O)[nH]c2=O)O[C@@H]1CO (some centres undefined) | – | – | – | 8920 (≈ 14400 µM) | 0.5 (≈ 0.81 µM) | 462 (≈ 748 µM) | – |
| COC(=O)[C@@H](C)NP(=O)(C[C@H]1O[C@@H](n2cc(C)c(=O)[nH]c2=O)C[C@@H]1N=[N+]=[N-])O[C@H]1C[C@H](n2cc(C)c(=O)[nH]c2=O)O[C@@H]1CO (some centres undefined) | – | – | – | 9200 (≈ 14400 µM) | 0.76 (≈ 1.19 µM) | 458 (≈ 714 µM) | – |
| COC(=O)[C@H](C)NP(=O)(C[C@H]1O[C@@H](n2cc(C)c(=O)[nH]c2=O)C[C@@H]1F)O[C@H]1C[C@H](n2cc(C)c(=O)[nH]c2=O)O[C@@H]1CO (some centres undefined) | – | – | – | 8790 (≈ 14200 µM) | 0.34 (≈ 0.551 µM) | 180 (≈ 292 µM) | – |
| COC(=O)[C@H](C)NP(=O)(C[C@H]1O[C@@H](n2cc(C)c(=O)[nH]c2=O)C[C@@H]1N=[N+]=[N-])O[C@H]1C[C@H](n2cc(C)c(=O)[nH]c2=O)O[C@@H]1CO (some centres undefined) | – | – | – | 9130 (≈ 14300 µM) | 0.61 (≈ 0.952 µM) | 200 (≈ 312 µM) | – |
| Cc1cn([C@H]2C[C@H](N=[N+]=[N-])[C@@H](CP(=O)(O)O[C@H]3C[C@H](n4cc(C)c(=O)[nH]c4=O)O[C@@H]3CO)O2)c(=O)[nH]c1=O | – | – | – | 3240 (≈ 5830 µM) | 1.92 (≈ 3.46 µM) | 99.5 (≈ 179 µM) | – |
| Cc1cn([C@H]2C[C@H](OP(=O)(O)C[C@H]3O[C@@H](n4cc(C)c(=O)[nH]c4=O)C[C@@H]3F)[C@@H](CO)O2)c(=O)[nH]c1=O | – | – | – | 3980 (≈ 7480 µM) | 3.04 (≈ 5.71 µM) | 79 (≈ 148 µM) | – |
| COC(=O)C(C)NP(=O)(CCOCn1cnc2c(N)ncnc21)O[C@H]1[C@H](O)[C@H](n2cnc3c(N)ncnc32)O[C@@H]1CO (some centres undefined) | 0.88 (≈ 1.45 µM) | 0.38 (≈ 0.625 µM) | 215 (≈ 355 µM) | 8250 (≈ 13600 µM) | – | – | IC50 [1]: 4.82 µg/mL (≈ 7.93 µM) |
| Nc1ncnc2c1ncn2COCCP(=O)(O)O[C@H]1[C@H](O)[C@H](n2cnc3c(N)ncnc32)O[C@@H]1CO | 16.3 (≈ 31.2 µM) | 8.97 (≈ 17.2 µM) | – | 2460 (≈ 4710 µM) | – | – | IC50 [8]: Not Active; IC50 [4]: 346 µg/mL (≈ 662 µM) |
| Cc1cn([C@H]2C[C@H](N=[N+]=[N-])[C@@H](CP(=O)(O)O)O2)c(=O)[nH]c1=O | – | – | – | 11200 (≈ 33700 µM) | 7.68 (≈ 23.2 µM) | 115 (≈ 346 µM) | – |
| Cc1cn([C@H]2C[C@H](F)[C@@H](CP(=O)(O)O)O2)c(=O)[nH]c1=O | – | – | – | 12300 (≈ 39800 µM) | 11.8 (≈ 38.3 µM) | 98.7 (≈ 320 µM) | – |
| Cc1cn([C@H]2C=C[C@@H](CP(=O)(O)O)O2)c(=O)[nH]c1=O | – | – | – | – | – | 196 (≈ 679 µM) | IC50 [9]: Not Active |
| Cc1cn([C@H]2C[C@H](C#N)[C@@H](CP(=O)(O)O)O2)c(=O)[nH]c1=O | – | – | – | – | – | 69.9 (≈ 222 µM) | IC50 [9]: Not Active |
| Cc1cn([C@H]2CC[C@@H](CP(=O)(O)O)O2)c(=O)[nH]c1=O | – | – | – | – | 23.5 (≈ 81 µM) | 128 (≈ 443 µM) | – |
| Cc1cn([C@H]2C[C@H](N=[N+]=[N-])[C@@H](CP(=O)(O)O)O2)c(N)nc1=O | – | – | – | – | – | 58.6 (≈ 178 µM) | IC50 [9]: Not Active |
| Nc1ncnc2c1ncn2COCCP(=O)(O)O.Nc1ncnc2c1ncn2[C@@H]1O[C@H](CO)[C@@H](O)[C@@H]1O | 1.25 | 0.67 | 168 | – | – | – | IC50 [1]: 2.86 µg/mL |
| Nc1ncnc2c1ncn2COCCO | 8.26 (≈ 39.5 µM) | 4.43 (≈ 21.2 µM) | 266 (≈ 1270 µM) | 1950 (≈ 9320 µM) | – | – | IC50 [1]: 6.5 µg/mL (≈ 31.1 µM) |
| Nc1ncnc2c1ncn2COCCO.Nc1ncnc2c1ncn2COCCP(=O)(O)O | 0.38 | 0.15 | 235 | – | – | – | IC50 [1]: 0.18 µg/mL |
| Nc1nc2c(ncn2COCCO)c(=O)[nH]1 [ACYCLOVIR] | 0.23 (≈ 1.02 µM) | 0.1 (≈ 0.444 µM) | 250 (≈ 1110 µM) | – | – | – | – |
| Nc1ncnc2c1ncn2[C@@H]1O[C@H](CO)[C@@H](O)[C@H]1O [ADENOSINE] | – | – | – | 400 (≈ 1500 µM) | – | – | IC50 [3]: 10.8 µg/mL (≈ 40.4 µM); IC50 [8]: Not Active; IC50 [4]: 98.8 µg/mL (≈ 370 µM); IC50 [10]: Not Active |
| Cc1cn([C@H]2C[C@H](N=[N+]=[N-])[C@@H](CO)O2)c(=O)[nH]c1=O [ZIDOVUDINE] | – | – | – | – | 0.02 (≈ 0.0748 µM) | 57.3 (≈ 214 µM) | – |
